# The source made the active and inactive calls. The rule behind the calls is not given here.
# Test system: Human immunodeficiency virus 1
# Assay: Antiviral activity against HIV1 in human MT4 cells assessed as prevention of virus-induced cytopathogenicity
# Format: functional, organism-based
# Method in brief: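 MT-4 cells, 1 × 10⁴ per well, with serial compound dilutions from a 100 mM DMSO stock. Infected with HIV-1 at 100 CCID50. Four-day incubation at 37 °C, then viable cells measured by MTT. Read-out is inhibition of virus-induced cytopathogenicity, assessed at non-cytotoxic concentrations.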
row,Structure (SMILES),Activity
1,CC(C)(C)C(=O)/C(C#N)=C/N1CCNC1=S,inactive
2,CC(=O)/C(=C/N1CCNC1=S)C(=O)c1ccccc1,inactive
3,COC(=O)/C(C#N)=C/N1CCNC1=S,inactive
